Results gathered from unrelated publications.
Protocols differ between the studies behind these lines.

| Structure (SMILES) | cell line | assay | conditions | quantity | result |
| --- | --- | --- | --- | --- | --- |
| CCCCCCCCCCCCCCCCCCOc1cccc(CC(=O)OCC[N+]2(C)CCCCC2)c1 | NCI-H23 | cell growth or viability, SRB | 10 µM | inhibition | 16.1% |
| Oc1cccc(-c2nc(N3CCOCC3)c3oc4ncccc4c3n2)c1 | MOLM-13 | cell growth or viability, CCK-8 | 1 µM | inhibition | 14.3% |
| CCCCCCCCCCCCCCCCCCOc1ccc(CC(=O)OCCC[N+](C)(C)C)cc1 | NCI-H23 | cell growth or viability, SRB | 10 µM | inhibition | 18.9% |
| NCCC(=O)Nc1ccccc1/N=c1\cc(-c2ccc3nc(N)oc3c2)oc2cc(O)ccc12 | MOLM-13 | cell growth or viability, CCK-8 | 1 µM | inhibition | 3.71% |
| CC(=O)O[C@H]1C(=O)[C@@]2(C)[C@H]([C@H](OC(=O)c3ccccc3)[C@]3(O)C[C@H](OC(=O)[C@H](O)[C@@H](NC(=O)c4ccccc4)c4ccccc4)C(C)=C1C3(C)C)[C@]1(OC(C)=O)CO[C@@H]1C[C@@H]2O | CHP-212 | cell growth or viability, SRB | 0.1235 µM | viability | 21.3% |
| COC(=O)[C@H]1[C@@H](O)[C@@]2(O)c3c(OC)cc(O[C@@H]4O[C@@H]([C@H](O)CO)CO[C@H]4OC)cc3O[C@@]2(c2ccc(OC)cc2)[C@@H]1c1ccccc1 | C6661 | cell growth or viability, MTS | 72 h | IC50 | 0.005 µM |
| C(=N\Nc1cc(N/N=C/c2ccc3ccccc3n2)nc(-c2ccccc2)n1)/c1ccc2ccccc2n1 | Bel-7402 | cell growth or viability, MTT | 48 h | IC50 | 10.2 µM |
| COc1cccc2c1C(=O)c1c(O)c3c(c(O)c1C2=O)C[C@@](O)(C(=O)CO)C[C@@H]3O[C@H]1C[C@H](N)[C@H](O)[C@H](C)O1 | CHP-212 | cell growth or viability, SRB | 0.3704 µM | viability | 19.4% |
| Cc1c(Cl)c(=O)oc2cc(OCCCCSC#N)ccc12 | SW1573 | cell growth or viability, SRB | – | GI50 | 5.8 µM |
| NCCCCC(=O)Nc1ccccc1/N=c1\cc(-c2ccc3c(c2)OCO3)oc2ccccc12 | MOLM-13 | cell growth or viability, CCK-8 | 1 µM | inhibition | -0.26% |
| Cc1cc(=O)oc2cc(OCCCCSC#N)ccc12 | SW1573 | cell growth or viability, SRB | – | GI50 | 0.63 µM |
| Cc1cnc(CNC(=O)c2c(=O)c3ccc(N4CCCN(C)CC4)nc3n3c2sc2ccccc23)cn1 | C6661 | cell growth or viability, MTS | 72 h | IC50 | 0.5 µM |
| O=C(C[C@@H](C(F)F)n1ccc(F)n1)N1CCC(O)(Cn2cnc3c(cnn3-c3ccc(F)cc3)c2=O)CC1 | CHP-212 | cell growth or viability, SRB | 82.3 nM | viability | 47.2% |
| O=c1[nH]cc(F)c(=O)[nH]1 | Bel-7402 | cell growth or viability, MTT | 48 h | IC50 | 15.8 µM |
| C[C@@H]1COCCN1c1cc(C2([S@](C)(=N)=O)CC2)nc(-c2cc[nH]c3nccc2-3)n1 | CT26 | cell growth or viability, ATP luminescence | 24 h | IC50 | 27.6 µM |
| CCCCCCCCCCCCCCCCCCOCC(COP(=O)([O-])OCC[N+](C)(C)C)OC (centres unmarked) | NCI-H23 | cell growth or viability, SRB | 10 µM | inhibition | 10.9% |
| COc1ccc2oc(-c3ccc4nc(N)oc4c3)c/c(=N\c3ccccc3NC(=O)CCN)c2c1 | MOLM-13 | cell growth or viability, CCK-8 | 1 µM | inhibition | 61.4% |
| CCCCCCCCCCCCCCCCCCOc1ccccc1CC(=O)OCC[N+]1(C)CCCCC1 | NCI-H23 | cell growth or viability, SRB | 10 µM | inhibition | 70.2% |

| Structure (SMILES) | cell line | assay | conditions | quantity | result |
| --- | --- | --- | --- | --- | --- |
| NCCC(=O)Nc1ccc(/N=c2\cc(-c3ccc4c(c3)OCO4)oc3ccccc23)cc1 | MOLM-13 | cell growth or viability, CCK-8 | 1 µM | inhibition | 3.6% |
| CC(C)C[C@H](NC(=O)[C@H](Cc1ccccc1)NC(=O)c1cnccn1)B(O)O | CHP-212 | cell growth or viability, SRB | 41.15 nM | viability | 90.7% |
| Nc1ccccc1/N=c1\cc(-c2ccc3c(c2)OCO3)oc2ccccc12 | MOLM-13 | cell growth or viability, CCK-8 | 1 µM | inhibition | 5.39% |
| CCCCCCCCCCCCCCCCCCOc1ccc(CC(=O)OCC[N+](C)(C)C)cc1 | NCI-H23 | cell growth or viability, SRB | 10 µM | inhibition | 6.67% |
| C(=N\Nc1cc(N/N=C/c2ccc3ccccc3n2)ncn1)/c1ccc2ccccc2n1 | Bel-7402 | cell growth or viability, MTT | 48 h | IC50 | 34 µM |
| O=C(O[C@@H]1COC(=O)c2cc(O)c(O)c(O)c2-c2c(cc(O)c(O)c2O)C(=O)O[C@H]1[C@@H]1OC(=O)c2cc(O)c(O)c(O)c2-c2c(O)c(O)c(O)c3c2C(=O)O[C@H]1[C@@H]3O)c1cc(O)c(O)c(O)c1 | SIM-A9 | NO release, inhibitor, Griess | 10.7 µM, LPS-stimulated | inhibition | 52% |
| CCCCCCCCCCCCCCCCCCOc1cccc(CC(=O)OCC[N+](CC)(CC)CC)c1 | NCI-H23 | cell growth or viability, SRB | 10 µM | inhibition | 64.3% |
| COc1ncnc(C2CC2)c1-c1ncc2cnn(Cc3ccc(-c4nc(C(F)(F)F)cn4C(C)C)cc3)c2n1 | CHP-212 | cell growth or viability, SRB | 25 µM | viability | 76.7% |
| COCCC(=O)Nc1ccccc1/N=c1\cc(-c2ccc3c(c2)OCO3)oc2ccccc12 | MOLM-13 | cell growth or viability, CCK-8 | 1 µM | inhibition | 6.03% |
| C#Cc1cccc(Nc2ncnc3cc(OCCOC)c(OCCOC)cc23)c1 | Bel-7402 | cell growth or viability, MTT | 48 h | IC50 | > 20 µM |
| CCCCCCCCCCCCCCCCCCOc1ccccc1CC(=O)OCC[N+]1(C)CCOCC1 | NCI-H23 | cell growth or viability, SRB | 10 µM | inhibition | 33.5% |
| NCCC(=O)Nc1ccccc1/N=c1\cc(-c2ccc3nc(N)oc3c2)oc2ccccc12 | MOLM-13 | cell growth or viability, CCK-8 | 1 µM | inhibition | 60.4% |
| CNCc1ccc(-c2cc(-c3nc(-c4ccc(S(=O)(=O)C(C)C)cc4)cnc3N)on2)cc1 | CT26 | cell growth or viability, ATP luminescence | 24 h | IC50 | 3.05 µM |
| [NH2][Pt]([NH2])([Cl])[Cl] | NCI-H1573 | cell growth or viability, MTT | 48 h | IC50 | 75.8 µM |
| CCNNC(=O)c1ccc(CN(CC(=O)NCc2ccccc2)C(=O)c2ccc(N(C)C)cc2)cc1 | A2780cisR | cell growth or viability, MTT | 72 h | IC50 | 4.62 µM |
| CCCCCCCCCCCCCCCCCCOc1cccc(CC(=O)OCC[N+]2(C)CCOCC2)c1 | NCI-H23 | cell growth or viability, SRB | 10 µM | inhibition | 4.14% |
| CCc1nc(C(N)=O)c(Nc2ccc(N3CCC(N4CCN(C)CC4)CC3)c(OC)c2)nc1NC1CCOCC1 | MOLM-13 | cell growth or viability | 72 h | GI50 | 0.032 µM |
